Experiment [1] concerns the target T1, Histone-lysine N-methyltransferase SUV39H1 (Homo sapiens) (UniProt O43463).
T1 sequence (whole entry): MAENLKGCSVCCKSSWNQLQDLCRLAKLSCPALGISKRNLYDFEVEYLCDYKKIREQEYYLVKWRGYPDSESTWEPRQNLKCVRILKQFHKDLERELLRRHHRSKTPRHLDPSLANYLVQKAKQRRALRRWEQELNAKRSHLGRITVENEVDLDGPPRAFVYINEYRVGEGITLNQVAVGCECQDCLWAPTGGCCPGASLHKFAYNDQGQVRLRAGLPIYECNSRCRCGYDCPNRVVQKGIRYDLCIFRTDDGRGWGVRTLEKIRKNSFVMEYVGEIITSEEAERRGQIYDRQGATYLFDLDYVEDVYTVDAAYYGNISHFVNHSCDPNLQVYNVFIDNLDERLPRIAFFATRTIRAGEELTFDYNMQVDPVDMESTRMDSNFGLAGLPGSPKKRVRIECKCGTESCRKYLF
The conditions noted are these: KG-1a, dose 20.0 nM, time 48.0 hrs.

The target of experiment [2] is T1, Histone-lysine N-methyltransferase SUV39H1 (Homo sapiens). The conditions noted are these: HL-60, dose 20.0 nM, time 48.0 hrs.
Experiment [3] concerns HL-60. Briefly: Induction of myeloid differentiation in human HL-60 cells at 20 nM assessed as appearance of nuclear segmentation measured after 12 hrs by Liu's staining method. Format: functional, cell-based. Put shortly: (§1)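 Cells exposed 12 h were spun onto slides by cytospin. They were stained with Liu's reagent A for 1 min, then reagent B for 2.5 min, and morphology was examined by light microscopy.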

The target in experiment [4] is T1, Histone-lysine N-methyltransferase SUV39H1 (Homo sapiens). The conditions noted are these: HL-60, dose 20.0 nM, time 48.0 hrs. The source holds these as a separate data set.
In experiment [5] the test system is U-937. Briefly: Induction of myeloid differentiation in human U-937 cells at 20 nM in combination with 0.5 uM SAHA measured after 12 hrs by Liu's staining method. Format: functional, cell-based. Put shortly:
(§2)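 Cells received single epigenetic inhibitors or combinations and were collected by cytospin. After Liu's staining (reagent A 1 min, reagent B 2.5 min), differentiated cells were counted under a light microscope. Mean ± s.e. of three independent experiments.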

Experiment [6] has as its target T1, Histone-lysine N-methyltransferase SUV39H1 (Homo sapiens). The conditions noted are these: HL-60, dose 20.0 nM, time 48.0 hrs. The source holds these as a separate data set.
Experiment [7] relates to KG-1a. Briefly: Induction of myeloid differentiation in human KG-1a cells at 20 nM assessed as appearance of nuclear segmentation measured after 12 hrs by Liu's staining method. Format: functional, cell-based. Put shortly: as §1
Experiment [8] relates to HL-60. Briefly: Induction of myeloid differentiation in human HL-60 cells at 20 nM assessed as decrease in G9a mRNA expression measured after 48 hrs by RT-PCR assay. Format: functional, cell-based. Put shortly:
(§3)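 Treatment was 48 h. Total RNA (1 µg) was reverse transcribed, then SYBR green real-time PCR was run with actin as internal control: 95 °C 5 min, then 30 cycles of 95 °C/45 s, 60 °C/45 s, 72 °C/45 s. Mean ± s.e. of three independent experiments, compared with untreated control.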

Experiment [9] has as its target T1, Histone-lysine N-methyltransferase SUV39H1 (Homo sapiens). The conditions noted are these: KG-1a, dose 20.0 nM, time 48.0 hrs. This is another data set of the same source.
Experiment [10] has the same target. The conditions noted are these: KG-1a, dose 20.0 nM, time 48.0 hrs. This is another data set of the same source.
Experiment [11] relates to KG-1a. Briefly: Induction of myeloid differentiation in human KG-1a cells at 20 nM assessed as increase in CD11b mRNA expression measured after 48 hrs by RT-PCR assay. Format: functional, cell-based. Put shortly:
as §3

Experiment [12] has as its system KG-1a. Briefly: Induction of myeloid differentiation in human KG-1a cells at 20 nM assessed as reduction of nucleus to cytoplasm ratio measured after 12 hrs by Liu's staining method. In kind it is functional, cell-based. An outline of the steps:
as §1

Experiment [13] relates to HL-60. Briefly: Induction of myeloid differentiation in human HL-60 cells at 20 nM in combination with 0.5 uM SAHA measured after 12 hrs by Liu's staining method. In kind it is functional, cell-based. An outline of the steps: as §2
Experiment [14] has as its system U-937. Briefly: Induction of myeloid differentiation in human U-937 cells at 20 nM assessed as increase in CD11b mRNA expression measured after 48 hrs by RT-PCR assay. Format: functional, cell-based. Put shortly:
as §3

In experiment [15] the test system is KG-1a. Briefly: Induction of myeloid differentiation in human KG-1a cells at 20 nM assessed as decrease in G9a mRNA expression measured after 48 hrs by RT-PCR assay. In kind it is functional, cell-based. Put shortly: as §3
The test system of experiment [16] is KG-1a. Briefly: Induction of myeloid differentiation in human KG-1a cells at 20 nM assessed as decrease in SUV39H1 mRNA expression measured after 48 hrs by RT-PCR assay. In kind it is functional, cell-based. Put shortly:
as §3

The subject of experiment [17] is U-937. Briefly: Induction of myeloid differentiation in human U-937 cells at 20 nM assessed as decrease in SUV39H1 mRNA expression measured after 48 hrs by RT-PCR assay. Format: functional, cell-based. Put shortly:
as §3

Experiment [18] addresses T1, Histone-lysine N-methyltransferase SUV39H1 (Homo sapiens). The conditions noted are these: U-937, dose 20.0 nM, time 48.0 hrs.
For experiment [19] the target is unchanged. The conditions noted are these: HL-60, dose 20.0 nM, time 48.0 hrs. The source holds these as a separate data set.
Experiment [20] relates to HL-60. Briefly: Induction of myeloid differentiation in human HL-60 cells at 20 nM assessed as increase in CD11b mRNA expression measured after 48 hrs by RT-PCR assay. In kind it is functional, cell-based. Put shortly:
as §3

Experiment [21] has as its target T1, Histone-lysine N-methyltransferase SUV39H1 (Homo sapiens). The conditions noted are these: U-937, dose 20.0 nM, time 48.0 hrs. The source holds these as a separate data set.
Experiment [22] has the same target. The conditions noted are these: U-937, dose 20.0 nM, time 48.0 hrs. The source holds these as a separate data set.
Experiment [23] has the same target. The conditions noted are these: U-937, dose 20.0 nM, time 48.0 hrs. This is another data set of the same source.
Experiment [24] relates to HL-60. Briefly: Induction of myeloid differentiation in human HL-60 cells at 20 nM assessed as reduction of nucleus to cytoplasm ratio measured after 12 hrs by Liu's staining method. In kind it is functional, cell-based. An outline of the steps:
as §1

Experiment [25] relates to HL-60. Briefly: Induction of myeloid differentiation in human HL-60 cells at 20 nM assessed as decrease in SUV39H1 mRNA expression measured after 48 hrs by RT-PCR assay. In kind it is functional, cell-based. Put shortly:
as §3

The target of experiment [26] is T1, Histone-lysine N-methyltransferase SUV39H1 (Homo sapiens). The conditions noted are these: KG-1a, dose 20.0 nM, time 48.0 hrs. This is another data set of the same source.
The subject of experiment [27] is U-937. Briefly: Induction of myeloid differentiation in human U-937 cells at 20 nM assessed as decrease in G9a mRNA expression measured after 48 hrs by RT-PCR assay. Format: functional, cell-based. An outline of the steps:
as §3

The test system of experiment [28] is KG-1a. Briefly: Induction of myeloid differentiation in human KG-1a cells at 20 nM in combination with 0.5 uM SAHA measured after 12 hrs by Liu's staining method. In kind it is functional, cell-based. An outline of the steps:
as §2

Experiment [29] concerns U-937. Briefly: Cytotoxicity against human U-937 cells at 20 nM assessed as decrease in cell viability in combination with 0.5 uM SAHA measured after 24 hrs by MTT assay. In kind it is functional.
The test system of experiment [30] is KG-1a. Briefly: Cytotoxicity against human KG-1a cells at 20 nM assessed as decrease in cell viability in combination with 0.5 uM SAHA measured after 24 hrs by MTT assay. In kind it is functional.
In experiment [31] the test system is HL-60. Briefly: Cytotoxicity against human HL-60 cells at 20 nM assessed as decrease in cell viability in combination with 0.5 uM SAHA measured after 24 hrs by MTT assay. In kind it is functional.
In experiment [32] the test system is U-937. Briefly: Cytotoxicity against human U-937 cells assessed as decrease in cell viability measured after 48 hrs by MTT assay. In kind it is functional, cell-based. The conditions noted are these: U-937, 48 h.
Experiment [33] concerns U-937. Briefly: Induction of myeloid differentiation in human U-937 cells at 20 uM assessed as increase in CD11b mRNA expression measured after 48 hrs by RT-PCR assay. Format: functional, cell-based. An outline of the steps:
(§4)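 Cells exposed for 48 h (KG-1a in IMDM/15% FBS; HL-60 and U937 in RPMI/10% FBS). Total RNA extracted, 1 µg reverse transcribed, CD11b quantified by SYBR green real-time PCR normalised to actin. Cycling was 30 cycles of 95 °C, 60 °C and 72 °C, 45 s each. Mean ± s.e. of three independent experiments, compared with untreated control.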

Experiment [34] deals with KG-1a. Briefly: Cytotoxicity against human KG-1a cells assessed as decrease in cell viability measured after 48 hrs by MTT assay. In kind it is functional, cell-based.
Experiment [35] relates to HL-60. Briefly: Induction of myeloid differentiation in human HL-60 cells at 20 uM assessed as increase in CD11b mRNA expression measured after 48 hrs by RT-PCR assay. In kind it is functional, cell-based. Put shortly: as §4
Experiment [36] has as its system U-937. Briefly: Cytotoxicity against human U-937 cells assessed as decrease in cell viability measured after 24 hrs by MTT assay. The conditions noted are these: U-937, 24 h. In kind it is functional, cell-based. Put shortly:
(§5)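 MTT viability read 24 h after exposure over a low concentration range (0–25 μM for one inhibitor, 0–100 for the other as printed). IC50 was derived for each line. Culture: HL-60 and U937 in RPMI + 10% FBS, KG-1a in IMDM + 15% FBS.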

Experiment [37] concerns KG-1a. Briefly: Induction of myeloid differentiation in human KG-1a cells at 20 uM assessed as increase in CD11b mRNA expression measured after 48 hrs by RT-PCR assay. In kind it is functional, cell-based. Put shortly: as §4
Experiment [38] has as its system HL-60. Briefly: Cytotoxicity against human HL-60 cells assessed as decrease in cell viability measured after 24 hrs by MTT assay. Format: functional, cell-based. The conditions noted are these: HL-60, 24 h. An outline of the steps: as §5
In experiment [39] the test system is KG-1a. Briefly: Cytotoxicity against human KG-1a cells assessed as decrease in cell viability measured after 24 hrs by MTT assay. In kind it is functional, cell-based. An outline of the steps: as §5
Experiment [40] concerns HL-60. Briefly: Cytotoxicity against human HL-60 cells assessed as decrease in cell viability measured after 48 hrs by MTT assay. In kind it is functional, cell-based. The conditions noted are these: HL-60, 48 h.

Active and inactive are the calls of the source. The calls are words filed in the database; no cut-off is given here.

In the case of `CN1C(=O)[C@@]23C[C@]4([C@]56C[C@@]78SS[C@@](CO)(C(=O)N7[C@H]5Nc5ccccc56)N(C)C8=O)c5ccccc5N[C@@H]4N2C(=O)[C@]1(CO)SS3`, the inhibition entry in experiment [1], in experiment [2], in [4], in experiment [6], in experiment [9] and in experiment [10] was “Active” in each case. Further, the inhibition entry in [19] and in experiment [26] was “Active” in each case. The outcome with HL-60 [3], with KG-1a [7], in the experiment on HL-60 [8], in the experiment on KG-1a [11], with KG-1a [12] and in the experiment with U-937 [14] was Active. The outcome with KG-1a [15], in the experiment on KG-1a [16], in the experiment with HL-60 [20], in the experiment with HL-60 [24] and in the experiment with HL-60 [25] was Active. For the same compound, the outcome with U-937 [5], in the experiment with HL-60 [13], in the experiment on U-937 [17], in the experiment on U-937 [27] and with KG-1a [28] was inactive. Further, the inhibition result in [18], in [21], in [22] and in experiment [23] was “inactive” each time.

On to `CN1C(=O)[C@@]23C[C@]4([C@]56C[C@@]78SS[C@@](CO)(C(=O)N7[C@H]5Nc5ccccc56)N(C)C8=O)c5ccccc5N[C@@H]4N2C(=O)[C@]1(CO)SS3.O=C(CCCCCCC(=O)Nc1ccccc1)NO` [listing 1 of 2 here], for which the Activity with U-937 [29] is recorded as 20%; in the experiment on KG-1a [30], 40%; in the experiment on HL-60 [31], 40%.

Turning to `COc1cc2c(NC3CCN(C(C)C)CC3)nc(C3CCCCC3)nc2cc1OCCCN1CCCC1`, the IC50 with U-937 [32] amounted to 19.7 µM; with KG-1a [34], 22.4 µM; in the experiment with U-937 [36], 21.4 µM; in the experiment with HL-60 [38], 27.4 µM; in the experiment on KG-1a [39], 26.5 µM; in the experiment on HL-60 [40], 23.8 µM. Also, the outcome in the experiment with U-937 [33], with HL-60 [35] and in the experiment with KG-1a [37] was inactive.

`CN1C(=O)[C@@]23C[C@]4([C@]56C[C@@]78SS[C@@](CO)(C(=O)N7[C@H]5Nc5ccccc56)N(C)C8=O)c5ccccc5N[C@@H]4N2C(=O)[C@]1(CO)SS3.O=C(CCCCCCC(=O)Nc1ccccc1)NO` [listing 2 of 2 here]: the outcome in the experiment on U-937 [5], with HL-60 [13] and with KG-1a [28] was inactive.

Source of the values: ChEMBL document CHEMBL5674867, “The SUV39H1 inhibitor chaetocin induces differentiation and shows synergistic cytotoxicity with other epigenetic drugs in acute myeloid leukemia cells” (Blood Cancer J, 2015).
